# Columns and labels:
# [1] = Octanol-water partition coefficient, log P of the compound by HPLC analysis; type: physicochemical
# In short: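 log P was estimated from HPLC retention, with column dead time measured using unretained formamide.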
# [2] = target: Protein kinase C delta type (Homo sapiens, UniProt Q05655); assay: Inhibition of [3H]PDBu binding to PKCdelta-C1A domain peptide (unknown origin)
# In short: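 Competitive [3H]PDBu binding used 14 or 40 nM PKCδ C1 peptide and 20 nM [3H]PDBu (19.6 Ci/mmol), in 50 mM Tris-maleate (pH 7.4 at 4 °C) with 50 µg/mL phosphatidylserine, 3 mg/mL bovine γ-globulin and varied inhibitor concentrations. IC50 was taken as 50% inhibition of specific binding. Ki was derived by the Sharkey–Blumberg method.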
# Human gammaherpesvirus 4 [3] = assay: Induction of EBV-early antigen expressed in human Raji cells at 10^-6 M after 48 hrs by immunofluorescence assay relative to control; type: organism-based; conditions: human gammaherpesvirus 4, raji, 1 µM
# In short: (§1)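 Raji B-lymphoblastoid cells (5 × 10^5/mL) in RPMI 1640 with 10% FBS, with 4 mM sodium n-butyrate as synergist and test compound at 10^-7 or 10^-6 M (final DMSO 0.4%). Incubated 48 h at 37 °C under 5% CO2. Smears were stained by indirect immunofluorescence using NPC patient serum and FITC anti-human IgG. At least 500 cells counted; % EA-positive recorded; n = 3, SEM.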
# Human gammaherpesvirus 4 [4] = assay: Induction of EBV-early antigen expressed in human Raji cells at 10^-7 M after 48 hrs by immunofluorescence assay relative to control; type: organism-based; conditions: human gammaherpesvirus 4, raji, 0.1 µM; in short: as §1
# Sequence of Protein kinase C delta type (Q05655 whole entry, the tested form may be a part): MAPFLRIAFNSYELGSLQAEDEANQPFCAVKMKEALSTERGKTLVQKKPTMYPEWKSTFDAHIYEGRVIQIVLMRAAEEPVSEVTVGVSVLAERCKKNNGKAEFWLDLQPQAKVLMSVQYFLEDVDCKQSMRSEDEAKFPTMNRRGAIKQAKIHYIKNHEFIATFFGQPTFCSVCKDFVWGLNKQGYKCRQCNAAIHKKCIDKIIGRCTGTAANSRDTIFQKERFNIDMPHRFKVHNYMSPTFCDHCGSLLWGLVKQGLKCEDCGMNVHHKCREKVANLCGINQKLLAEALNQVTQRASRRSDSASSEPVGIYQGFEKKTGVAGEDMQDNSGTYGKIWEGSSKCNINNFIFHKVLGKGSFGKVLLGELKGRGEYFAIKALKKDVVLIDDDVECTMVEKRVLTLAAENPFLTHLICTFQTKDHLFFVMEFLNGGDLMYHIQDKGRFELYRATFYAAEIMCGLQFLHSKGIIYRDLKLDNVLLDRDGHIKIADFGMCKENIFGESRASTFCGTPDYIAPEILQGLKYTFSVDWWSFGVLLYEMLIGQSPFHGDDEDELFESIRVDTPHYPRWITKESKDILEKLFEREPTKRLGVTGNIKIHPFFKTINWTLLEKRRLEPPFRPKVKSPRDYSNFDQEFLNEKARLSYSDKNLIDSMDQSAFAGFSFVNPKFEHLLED
structure (smiles),measurement,setting,value
CO[C@@H](CC[C@H](C)[C@H]1O[C@@]23C[C@H](OC(=O)C[C@H]([C@@H](C)O)OC(=O)C[C@](O)(O2)[C@H](C)CC3(C)C)[C@@H]1C)c1cc(O)ccc1Br [APLYSIATOXIN],logP,[1],5.4
CO[C@@H](CC[C@H](C)[C@H]1O[C@@]23C[C@H](OC(=O)C[C@H]([C@@H](C)O)OC(=O)C[C@](O)(O2)[C@H](C)CC3(C)C)[C@@H]1C)c1cccc(O)c1 [DEBROMOAPLYSIATOXIN],Ki,[2],9.7 nM
CCCCCCCCCCCCCC(=O)O[C@@H]1[C@@H](C)[C@@]2(O)[C@@H](C=C(CO)C[C@]3(O)C(=O)C(C)=C[C@@H]23)[C@@H]2C(C)(C)[C@]12OC(C)=O [PHORBOL MYRISTATE ACETATE],Activity,Human gammaherpesvirus 4 [3],31.5%
same,Activity,Human gammaherpesvirus 4 [4],29.4%
